In ChEMBL document CHEMBL4699669, “Discovery of a Potent Adenine-Benzyltriazolo-Pleuromutilin Conjugate with Pronounced Antibacterial Activity against MRSA” (J Med Chem, 2020):
≈ marks a conversion by molar mass, not a printed value.

Experiments:
Staphylococcus aureus [1] = experiment: Antibacterial activity against methicilin-resistant Staphylococcus aureus USA300 FPR3757 incubated for 20 to 24 hrs by microbroth dilution assay; type: functional; conditions: time hrs 20-24
Outline: (§1)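 Broth microdilution per EUCAST in Mueller-Hinton broth. Inoculum 5.0·10^5 CFU/mL, prepared from overnight single-colony cultures at OD600 0.1 then diluted 100x. Final compound concentrations 0.015–16 µg/mL. Incubation at 37 °C for 20–24 h, protected from light. MIC is the lowest concentration with no visible growth. Each replicate uses three cultures; n = 2–3.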

Staphylococcus aureus [2] = experiment: Antibacterial activity against methicilin-resistant Staphylococcus aureus USA300 FPR3757 incubated for 20 hrs by microbroth dilution assay; type: functional
Outline: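 MBC determined from a completed MIC replicate (MRSA USA300 FPR3757, Mueller-Hinton, 5.0·10^5 CFU/mL). […] MBC is the lowest concentration giving a 99.9% reduction of the starting inoculum; n = 3.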

Staphylococcus aureus [3] = experiment: Antibacterial activity against methicilin-resistant Staphylococcus aureus 55508 incubated for 20 to 24 hrs by microbroth dilution assay; type: functional; conditions: time hrs 20-24; outline: as §1
Staphylococcus aureus [4] = experiment: Antibacterial activity against methicilin-resistant Staphylococcus aureus 52518 incubated for 20 to 24 hrs by microbroth dilution assay; type: functional; conditions: time hrs 20-24; outline: as §1
Staphylococcus aureus [5] = experiment: Antibacterial activity against methicilin-resistant Staphylococcus aureus 4828 incubated for 20 to 24 hrs by microbroth dilution assay; type: functional; conditions: time hrs 20-24; outline: as §1
[6] = test system: Staphylococcus epidermidis; experiment: Antibacterial activity against methicilin-resistant Staphylococcus epidermis 933010 incubated for 20 to 24 hrs by microbroth dilution assay; type: functional; conditions: time hrs 20-24; outline: as §1
Caco-2 [7] = experiment: Cytotoxicity against differentiated human Caco2 cells assessed as increase in ATP level at 108 ug/ml incubated for 3 hrs by Cell-titer Glo assay; type: cell-based; conditions: caco-2, 3 h, dose 108 µg/ml
Outline: (§2)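 Cells rinsed of growth medium, then exposed 3 h at 37 °C, 220 rpm, light-protected, to compound in HBSS with 10 mM HEPES, pH 7.4 (final DMSO <1% at top concentrations). Plates equilibrated 10 min at rt, CellTiter-Glo 2.0 added, mixed 2 min, signal stabilized 10 min. Luminescence (ATP) normalized to HBSS-only control cells. Mean ± SD of 3 wells, one passage.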

Caco-2 [8] = experiment: Cytotoxicity against undifferentiated human Caco2 cells assessed as ATP level at 108 ug/ml incubated for 3 hrs by Cell-titer Glo assay; type: cell-based; conditions: caco-2, 3 h, dose 108 µg/ml; outline: as §2
PC-3 = experiment: Cytotoxicity against human PC3 cells assessed as cell viability at 108 ug/ml incubated for 3 hrs by Cell-titer Glo assay; type: cell-based; conditions: pc-3, 3 h, dose 108 µg/ml; outline: as §2
HEK293 = experiment: Cytotoxicity against HEK293 cells expressing OAT3 assessed as cell viability at 108 ug/ml incubated for 3 hrs by Cell-titer Glo assay; type: ADME, cell-based; conditions: human, hek293, 3 h, dose 108 µg/ml; outline: as §2
[9] = Cytotoxicity against MDCK1 assessed as cell viability at 108 ug/ml incubated for 3 hrs by Cell-titer Glo assay; design: species or system Canis lupus familiaris; conditions: dog, mdck1, 3 h, dose 108 µg/ml; outline: as §2
Caco-2 [10] = experiment: Cytotoxicity against human Caco2 cells assessed as cell viability at 108 ug/ml incubated for 3 hrs by MTT assay; type: cell-based; conditions: caco-2, 3 h, dose 108 µg/ml
Outline: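 Undifferentiated Caco-2 cells, medium aspirated, treated 3 h at 37 °C, 220 rpm with compound in HEPES-buffered HBSS (HBSS alone as negative control, SDS as positive control). MTT then added (final 0.5 mg mL⁻¹) for 2 h more. Formazan dissolved overnight at 4 °C in 10 mM HCl/50% isobutanol/10% SDS. Mean ± SD of 3 wells, one passage.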

SMILES	MIC (Staphylococcus aureus [1]) [µg/mL]	also measured
C=C[C@]1(C)C[C@@H](OC(=O)Cn2cc(-c3cccc(-n4cnc5c(N)ncnc54)c3)nn2)[C@]2(C)[C@H](C)CC[C@]3(CCC(=O)[C@H]32)[C@@H](C)[C@@H]1O	0.06 (≈ 0.0939 µM)	
C=C[C@]1(C)C[C@@H](OC(=O)Cn2cc(-c3ccc(-n4cnc5c(N)ncnc54)cc3)nn2)[C@]2(C)[C@H](C)CC[C@]3(CCC(=O)[C@H]32)[C@@H](C)[C@@H]1O	0.5 (≈ 0.783 µM)	
C=C[C@]1(C)C[C@@H](OC(=O)Cn2cc(-c3cccc(CN)c3)nn2)[C@]2(C)[C@H](C)CC[C@]3(CCC(=O)[C@H]32)[C@@H](C)[C@@H]1O	2 (≈ 3.74 µM)	
C=C[C@]1(C)C[C@@H](OC(=O)Cn2cc(-c3cccc(Cn4cnc5c(N(CC)CC)ncnc54)c3)nn2)[C@]2(C)[C@H](C)CC[C@]3(CCC(=O)[C@H]32)[C@@H](C)[C@@H]1O	1 (≈ 1.41 µM)	
C=C[C@]1(C)C[C@@H](OC(=O)Cn2cc(-c3ccccc3C#N)nn2)[C@]2(C)[C@H](C)CC[C@]3(CCC(=O)[C@H]32)[C@@H](C)[C@@H]1O	0.5 (≈ 0.942 µM)	
C=C[C@]1(C)C[C@@H](OC(=O)Cn2cc(-c3ccc(Cn4cnc5c(NCCN)ncnc54)cc3)nn2)[C@]2(C)[C@H](C)CC[C@]3(CCC(=O)[C@H]32)[C@@H](C)[C@@H]1O	0.5 (≈ 0.719 µM)	
C=C[C@]1(C)C[C@@H](OC(=O)Cn2cc(-c3cccc(C#N)c3)nn2)[C@]2(C)[C@H](C)CC[C@]3(CCC(=O)[C@H]32)[C@@H](C)[C@@H]1O	1 (≈ 1.88 µM)	
C=C[C@]1(C)C[C@@H](OC(=O)Cn2cc(-c3ccccc3)nn2)[C@]2(C)[C@H](C)CC[C@]3(CCC(=O)[C@H]32)[C@@H](C)[C@@H]1O	2 (≈ 3.96 µM)	
C=C[C@]1(C)C[C@@H](OC(=O)Cn2cc(-c3ccccc3CN)nn2)[C@]2(C)[C@H](C)CC[C@]3(CCC(=O)[C@H]32)[C@@H](C)[C@@H]1O	4 (≈ 7.48 µM)	
C=C[C@]1(C)C[C@@H](OC(=O)Cn2cc(-c3ccccc3Cn3cnc4c(N(CC)CC)ncnc43)nn2)[C@]2(C)[C@H](C)CC[C@]3(CCC(=O)[C@H]32)[C@@H](C)[C@@H]1O	1 (≈ 1.41 µM)	
C=C[C@]1(C)C[C@@H](OC(=O)Cn2cc(-c3ccc(Cn4cnc5c(N)ncnc54)cc3)nn2)[C@]2(C)[C@H](C)CC[C@]3(CCC(=O)[C@H]32)[C@@H](C)[C@@H]1O	0.03 (≈ 0.046 µM)	MBC (Staphylococcus aureus [2]): 0.12 µg/mL (≈ 0.184 µM); MIC (Staphylococcus aureus [3]): 0.06 µg/mL (≈ 0.0919 µM); MIC (Staphylococcus aureus [4]): 0.03 µg/mL (≈ 0.046 µM); MIC (Staphylococcus aureus [5]): 0.06 µg/mL (≈ 0.0919 µM); MIC [6]: 0.25 µg/mL (≈ 0.383 µM); Activity (Caco-2 [7]): Toxic; Activity (Caco-2 [8]): Non-Toxic; Activity (PC-3): Non-Toxic; Activity (HEK293): Non-Toxic; Activity [9]: Non-Toxic; Activity (Caco-2 [10]): Non-Toxic
C=C[C@]1(C)C[C@@H](OC(=O)Cn2cc(-c3cccc(Cn4cc(C)c(=O)[nH]c4=O)c3)nn2)[C@]2(C)[C@H](C)CC[C@]3(CCC(=O)[C@H]32)[C@@H](C)[C@@H]1O	1 (≈ 1.55 µM)	
C=C[C@]1(C)C[C@@H](OC(=O)Cn2cc(-c3ccc(Cn4cnc5c(N(CC)CC)ncnc54)cc3)nn2)[C@]2(C)[C@H](C)CC[C@]3(CCC(=O)[C@H]32)[C@@H](C)[C@@H]1O	0.25 (≈ 0.353 µM)	
C=C[C@]1(C)C[C@@H](OC(=O)Cn2cc(-c3ccc(Cn4cc(C)c(=O)[nH]c4=O)cc3)nn2)[C@]2(C)[C@H](C)CC[C@]3(CCC(=O)[C@H]32)[C@@H](C)[C@@H]1O	0.13 (≈ 0.202 µM)	
C=C[C@]1(C)C[C@@H](OC(=O)Cn2cc(-c3ccc(CN(CC)CC)cc3)nn2)[C@]2(C)[C@H](C)CC[C@]3(CCC(=O)[C@H]32)[C@@H](C)[C@@H]1O	4 (≈ 6.77 µM)	
C=C[C@]1(C)C[C@@H](OC(=O)Cn2cc(-c3ccc(Cc4ccc(OC)cc4)cc3)nn2)[C@]2(C)[C@H](C)CC[C@]3(CCC(=O)[C@H]32)[C@@H](C)[C@@H]1O	8 (≈ 12.8 µM)	
C=C[C@]1(C)C[C@@H](OC(=O)Cn2cc(-c3cccc(CO)c3)nn2)[C@]2(C)[C@H](C)CC[C@]3(CCC(=O)[C@H]32)[C@@H](C)[C@@H]1O	0.5 (≈ 0.933 µM)	
C=C[C@]1(C)C[C@@H](OC(=O)Cn2cc(-c3cccc(Cn4cnc5c(N)ncnc54)c3)nn2)[C@]2(C)[C@H](C)CC[C@]3(CCC(=O)[C@H]32)[C@@H](C)[C@@H]1O	0.25 (≈ 0.383 µM)	

SMILES	MIC (Staphylococcus aureus [1]) [µg/mL]	also measured
C=C[C@]1(C)C[C@@H](OC(=O)Cn2cc(-c3ccccc3Cn3cc(C)c(=O)[nH]c3=O)nn2)[C@]2(C)[C@H](C)CC[C@]3(CCC(=O)[C@H]32)[C@@H](C)[C@@H]1O	1 (≈ 1.55 µM)	
C=C[C@]1(C)C[C@@H](OC(=O)Cn2cc(-c3cccc(Cc4cccc(CO)c4)c3)nn2)[C@]2(C)[C@H](C)CC[C@]3(CCC(=O)[C@H]32)[C@@H](C)[C@@H]1O	1 (≈ 1.6 µM)	
C=C[C@]1(C)C[C@@H](OC(=O)Cn2cc(-c3ccc(CN4CCN(C)CC4)cc3)nn2)[C@]2(C)[C@H](C)CC[C@]3(CCC(=O)[C@H]32)[C@@H](C)[C@@H]1O	4 (≈ 6.47 µM)	
C=C[C@]1(C)C[C@@H](OC(=O)Cn2cc(-c3ccccc3Cn3cnc4c(N(CC)CC)nc(N)nc43)nn2)[C@]2(C)[C@H](C)CC[C@]3(CCC(=O)[C@H]32)[C@@H](C)[C@@H]1O	0.5 (≈ 0.691 µM)	
C=C[C@]1(C)C[C@@H](OC(=O)Cn2cc(-c3cccc(CN(CC)CC)c3)nn2)[C@]2(C)[C@H](C)CC[C@]3(CCC(=O)[C@H]32)[C@@H](C)[C@@H]1O	2 (≈ 3.39 µM)	
C=C[C@]1(C)C[C@@H](OC(=O)Cn2cc(-c3cccc(N)c3)nn2)[C@]2(C)[C@H](C)CC[C@]3(CCC(=O)[C@H]32)[C@@H](C)[C@@H]1O	1 (≈ 1.92 µM)	
C=C[C@]1(C)C[C@@H](OC(=O)Cn2cc(-c3ccccc3Cn3cnc4c(N)ncnc43)nn2)[C@]2(C)[C@H](C)CC[C@]3(CCC(=O)[C@H]32)[C@@H](C)[C@@H]1O	0.5 (≈ 0.766 µM)	
C=C[C@]1(C)C[C@@H](OC(=O)Cn2cc(-c3ccccc3Cc3ccc(OC)cc3)nn2)[C@]2(C)[C@H](C)CC[C@]3(CCC(=O)[C@H]32)[C@@H](C)[C@@H]1O	2 (≈ 3.2 µM)	
C=C[C@]1(C)C[C@@H](OC(=O)Cn2cc(-c3ccc(CN4C(=O)c5ccccc5C4=O)cc3)nn2)[C@]2(C)[C@H](C)CC[C@]3(CCC(=O)[C@H]32)[C@@H](C)[C@@H]1O	0.25 (≈ 0.376 µM)	
C=C[C@]1(C)C[C@@H](OC(=O)Cn2cc(-c3cccc(Cc4cccc(CN(CC)CC)c4)c3)nn2)[C@]2(C)[C@H](C)CC[C@]3(CCC(=O)[C@H]32)[C@@H](C)[C@@H]1O	2 (≈ 2.94 µM)	
C=C[C@]1(C)C[C@@H](OC(=O)Cn2cc(-c3cccc(Cn4cnc5c(N6CCN(C)CC6)ncnc54)c3)nn2)[C@]2(C)[C@H](C)CC[C@]3(CCC(=O)[C@H]32)[C@@H](C)[C@@H]1O	0.5 (≈ 0.679 µM)	
C=C[C@]1(C)C[C@@H](OC(=O)Cn2cc(-c3ccc(CO)cc3)nn2)[C@]2(C)[C@H](C)CC[C@]3(CCC(=O)[C@H]32)[C@@H](C)[C@@H]1O	0.25 (≈ 0.467 µM)	
C=C[C@]1(C)C[C@@H](OC(=O)Cn2cc(-c3cccc(Cc4ccc(N(CC)CC)cc4)c3)nn2)[C@]2(C)[C@H](C)CC[C@]3(CCC(=O)[C@H]32)[C@@H](C)[C@@H]1O	8 (≈ 12 µM)	
C=C[C@]1(C)C[C@@H](OC(=O)Cn2cc(-c3cccc(CN4CCN(C)CC4)c3)nn2)[C@]2(C)[C@H](C)CC[C@]3(CCC(=O)[C@H]32)[C@@H](C)[C@@H]1O	2 (≈ 3.24 µM)	
C=C[C@]1(C)C[C@@H](OC(=O)Cn2cc(-c3cccc(Cc4ccc(OC)cc4)c3)nn2)[C@]2(C)[C@H](C)CC[C@]3(CCC(=O)[C@H]32)[C@@H](C)[C@@H]1O	16 (≈ 25.6 µM)	
C=C[C@]1(C)C[C@@H](OC(=O)Cn2cc(-c3ccc(Cn4cnc5c(NC(=N)N)ncnc54)cc3)nn2)[C@]2(C)[C@H](C)CC[C@]3(CCC(=O)[C@H]32)[C@@H](C)[C@@H]1O	0.5 (≈ 0.72 µM)	
C=C[C@]1(C)C[C@@H](OC(=O)Cn2cc(-c3ccc(CN)cc3)nn2)[C@]2(C)[C@H](C)CC[C@]3(CCC(=O)[C@H]32)[C@@H](C)[C@@H]1O	2 (≈ 3.74 µM)	
C=C[C@]1(C)C[C@@H](OC(=O)Cn2cc(-c3cccc(Cn4cnc5c(N(CC)CC)nc(N)nc54)c3)nn2)[C@]2(C)[C@H](C)CC[C@]3(CCC(=O)[C@H]32)[C@@H](C)[C@@H]1O	0.5 (≈ 0.691 µM)	
